Measurements reported in ChEMBL document CHEMBL3739295, “Cadinane-Type Sesquiterpenoids from Heterotheca inuloides: Absolute Configuration and Anti-inflammatory Activity” (J Nat Prod, 2015).
Activity calls are given as the source filed them. No cut-off for these calls is given here.

Experiments:
Mus musculus [1] = assay: Anti-inflammatory activity in TPA-induced mouse ear edema model assessed as inhibition of ear edema at 1 umol/ear; assay type: functional
Outline: (§1)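 In vivo 12-O-tetradecanoylphorbol 13-acetate (TPA)-induced ear edema in mice. Animals were handled under Mexican Official Norm MON-062-Z00-1999.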

Mus musculus [2] = assay: Anti-inflammatory activity in TPA-induced mouse ear edema model assessed as inhibition of ear edema; assay type: functional, organism-based; outline: as §1

Row | SMILES | IC50 (Mus musculus [2]) | inhibition (Mus musculus [1]) | inhibition (INH) (Mus musculus [1]) [%]
1 | CC1=C2CCC(C(=O)O)=C[C@@H]2[C@@H](C(C)C)CC1 | > 1 µmol |  | 21.51
2 | CC1=C[C@](O)(C(C)C)C(=O)c2cc(C)c(O)cc21 | > 1 µmol | Active | 
3 | Cc1ccc2c(c1)C(=O)C(C(C)C)=C[C@@]2(C)O | > 1 µmol | Active | 
4 | CC(C)[C@H]1CC[C@@](C)(O)c2ccc(C(=O)O)cc21 | > 1 µmol | Active | 

The next lines start with results.

Row | IC50 (Mus musculus [2]) | SMILES | inhibition (Mus musculus [1]) | inhibition (INH) (Mus musculus [1]) [%]
5 | > 1 µmol | CC1=CC[C@H](C(C)C)[C@H]2C=C(C(=O)O)CC=C12 | inactive | 
6 | > 228 µg | Cc1cc2c(C(C)C)ccc(C=O)c2cc1O |  | 43.14
7 | > 1 µmol | CC1=CC[C@H](C(C)C)c2cc(C(=O)O)ccc21 |  | 12.93
8 | > 1 µmol | COc1c(C(C)C)cc(C)c2ccc(C)cc12 |  | 15.32
